Data taken from ChEMBL document CHEMBL3751740, “New MKLP-2 inhibitors in the paprotrain series: Design, synthesis and biological evaluations” (Bioorg Med Chem, 2016).

Tests used:
[1] = molecular target: T1, Kinesin-like protein KIF11 (Homo sapiens) (UniProt P52732); assay: Inhibition of porcine brain microtubule-stimulated human recombinant GST-tagged Eg5 ATPase activity at 15 uM by microplate reader in presence of Mg2+ ATP relative to control
T1 sequence (whole entry): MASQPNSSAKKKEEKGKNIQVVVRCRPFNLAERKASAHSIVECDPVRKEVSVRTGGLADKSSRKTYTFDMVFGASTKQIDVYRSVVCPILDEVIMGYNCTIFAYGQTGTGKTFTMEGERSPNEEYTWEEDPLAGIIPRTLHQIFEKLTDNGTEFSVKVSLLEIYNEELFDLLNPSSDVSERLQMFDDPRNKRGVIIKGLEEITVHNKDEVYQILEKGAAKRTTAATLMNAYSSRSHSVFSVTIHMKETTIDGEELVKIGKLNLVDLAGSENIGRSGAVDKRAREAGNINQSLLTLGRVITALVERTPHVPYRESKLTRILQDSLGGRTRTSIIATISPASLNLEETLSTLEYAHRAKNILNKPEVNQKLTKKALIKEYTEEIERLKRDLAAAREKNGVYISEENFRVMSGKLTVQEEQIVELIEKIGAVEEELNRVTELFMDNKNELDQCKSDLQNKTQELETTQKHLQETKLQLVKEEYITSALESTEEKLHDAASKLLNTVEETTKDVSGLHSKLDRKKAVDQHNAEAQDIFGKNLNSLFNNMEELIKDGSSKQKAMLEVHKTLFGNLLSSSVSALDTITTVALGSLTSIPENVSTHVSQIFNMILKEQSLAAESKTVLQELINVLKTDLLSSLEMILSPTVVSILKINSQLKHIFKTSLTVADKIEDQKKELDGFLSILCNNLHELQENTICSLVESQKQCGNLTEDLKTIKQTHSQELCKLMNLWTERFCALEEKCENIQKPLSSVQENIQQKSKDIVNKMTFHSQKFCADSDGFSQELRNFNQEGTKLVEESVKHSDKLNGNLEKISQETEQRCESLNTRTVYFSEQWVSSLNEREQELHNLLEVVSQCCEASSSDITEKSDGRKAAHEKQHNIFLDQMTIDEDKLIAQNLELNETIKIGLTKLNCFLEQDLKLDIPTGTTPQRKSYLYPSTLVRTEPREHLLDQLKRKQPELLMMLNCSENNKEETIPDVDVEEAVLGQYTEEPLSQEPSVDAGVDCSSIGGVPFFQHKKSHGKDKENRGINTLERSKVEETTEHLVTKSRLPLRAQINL
Summary of the method: (§1)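 Each kinesin motor domain was tested against MT-stimulated ATPase at 22 °C in triplicate, with compounds at 15 µM. Buffer was 7.5 mM PIPES-NaOH pH 7.0 with MgCl2, Taxol, ELIPA reagents and 1.25 mg/mL MTs. Reactions were started with 1 mM Mg2+ATP and read kinetically at 360 nm. Monastrol and AMP-PNP (1 mM) were the controls.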

[2] = molecular target: T2, Kinesin-1 heavy chain (Homo sapiens) (UniProt P33176); assay: Inhibition of porcine brain microtubule-stimulated human recombinant GST-tagged Kif5B ATPase activity at 15 uM by microplate reader in presence of Mg2+ ATP relative to control; summary of the method: as §1
T2 sequence (whole entry): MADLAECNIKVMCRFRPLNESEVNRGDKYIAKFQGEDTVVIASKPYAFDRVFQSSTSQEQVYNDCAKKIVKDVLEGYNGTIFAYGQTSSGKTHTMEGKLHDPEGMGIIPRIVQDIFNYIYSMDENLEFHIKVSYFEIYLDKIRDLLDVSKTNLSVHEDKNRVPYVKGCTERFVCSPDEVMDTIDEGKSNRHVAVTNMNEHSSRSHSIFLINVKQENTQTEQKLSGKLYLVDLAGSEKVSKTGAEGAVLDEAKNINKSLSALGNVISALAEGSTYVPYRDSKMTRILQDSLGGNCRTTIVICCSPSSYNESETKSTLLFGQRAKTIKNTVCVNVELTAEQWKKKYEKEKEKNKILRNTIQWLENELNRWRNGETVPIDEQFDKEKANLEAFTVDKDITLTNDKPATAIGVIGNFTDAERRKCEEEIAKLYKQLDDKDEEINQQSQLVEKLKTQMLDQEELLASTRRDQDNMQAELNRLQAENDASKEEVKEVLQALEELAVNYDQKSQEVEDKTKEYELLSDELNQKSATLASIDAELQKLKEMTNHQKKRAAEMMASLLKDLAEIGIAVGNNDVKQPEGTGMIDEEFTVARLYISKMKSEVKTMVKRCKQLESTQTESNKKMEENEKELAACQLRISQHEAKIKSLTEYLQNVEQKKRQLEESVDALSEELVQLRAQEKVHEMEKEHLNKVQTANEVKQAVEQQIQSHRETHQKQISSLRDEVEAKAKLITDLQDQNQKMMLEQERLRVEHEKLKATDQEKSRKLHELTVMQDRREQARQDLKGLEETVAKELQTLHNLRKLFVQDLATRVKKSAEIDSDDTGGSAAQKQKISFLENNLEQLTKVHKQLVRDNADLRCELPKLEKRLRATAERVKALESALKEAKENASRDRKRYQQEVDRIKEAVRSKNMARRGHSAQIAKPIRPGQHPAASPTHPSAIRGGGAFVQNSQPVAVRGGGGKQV

[3] = molecular target: Centromere-associated protein E (Homo sapiens) (UniProt Q02224); assay: Inhibition of porcine brain microtubule-stimulated human recombinant GST-tagged CENP-E ATPase activity at 15 uM by microplate reader in presence of Mg2+ ATP relative to control; summary of the method: as §1
Chain of Centromere-associated protein E (Homo sapiens) (Q02224 whole entry): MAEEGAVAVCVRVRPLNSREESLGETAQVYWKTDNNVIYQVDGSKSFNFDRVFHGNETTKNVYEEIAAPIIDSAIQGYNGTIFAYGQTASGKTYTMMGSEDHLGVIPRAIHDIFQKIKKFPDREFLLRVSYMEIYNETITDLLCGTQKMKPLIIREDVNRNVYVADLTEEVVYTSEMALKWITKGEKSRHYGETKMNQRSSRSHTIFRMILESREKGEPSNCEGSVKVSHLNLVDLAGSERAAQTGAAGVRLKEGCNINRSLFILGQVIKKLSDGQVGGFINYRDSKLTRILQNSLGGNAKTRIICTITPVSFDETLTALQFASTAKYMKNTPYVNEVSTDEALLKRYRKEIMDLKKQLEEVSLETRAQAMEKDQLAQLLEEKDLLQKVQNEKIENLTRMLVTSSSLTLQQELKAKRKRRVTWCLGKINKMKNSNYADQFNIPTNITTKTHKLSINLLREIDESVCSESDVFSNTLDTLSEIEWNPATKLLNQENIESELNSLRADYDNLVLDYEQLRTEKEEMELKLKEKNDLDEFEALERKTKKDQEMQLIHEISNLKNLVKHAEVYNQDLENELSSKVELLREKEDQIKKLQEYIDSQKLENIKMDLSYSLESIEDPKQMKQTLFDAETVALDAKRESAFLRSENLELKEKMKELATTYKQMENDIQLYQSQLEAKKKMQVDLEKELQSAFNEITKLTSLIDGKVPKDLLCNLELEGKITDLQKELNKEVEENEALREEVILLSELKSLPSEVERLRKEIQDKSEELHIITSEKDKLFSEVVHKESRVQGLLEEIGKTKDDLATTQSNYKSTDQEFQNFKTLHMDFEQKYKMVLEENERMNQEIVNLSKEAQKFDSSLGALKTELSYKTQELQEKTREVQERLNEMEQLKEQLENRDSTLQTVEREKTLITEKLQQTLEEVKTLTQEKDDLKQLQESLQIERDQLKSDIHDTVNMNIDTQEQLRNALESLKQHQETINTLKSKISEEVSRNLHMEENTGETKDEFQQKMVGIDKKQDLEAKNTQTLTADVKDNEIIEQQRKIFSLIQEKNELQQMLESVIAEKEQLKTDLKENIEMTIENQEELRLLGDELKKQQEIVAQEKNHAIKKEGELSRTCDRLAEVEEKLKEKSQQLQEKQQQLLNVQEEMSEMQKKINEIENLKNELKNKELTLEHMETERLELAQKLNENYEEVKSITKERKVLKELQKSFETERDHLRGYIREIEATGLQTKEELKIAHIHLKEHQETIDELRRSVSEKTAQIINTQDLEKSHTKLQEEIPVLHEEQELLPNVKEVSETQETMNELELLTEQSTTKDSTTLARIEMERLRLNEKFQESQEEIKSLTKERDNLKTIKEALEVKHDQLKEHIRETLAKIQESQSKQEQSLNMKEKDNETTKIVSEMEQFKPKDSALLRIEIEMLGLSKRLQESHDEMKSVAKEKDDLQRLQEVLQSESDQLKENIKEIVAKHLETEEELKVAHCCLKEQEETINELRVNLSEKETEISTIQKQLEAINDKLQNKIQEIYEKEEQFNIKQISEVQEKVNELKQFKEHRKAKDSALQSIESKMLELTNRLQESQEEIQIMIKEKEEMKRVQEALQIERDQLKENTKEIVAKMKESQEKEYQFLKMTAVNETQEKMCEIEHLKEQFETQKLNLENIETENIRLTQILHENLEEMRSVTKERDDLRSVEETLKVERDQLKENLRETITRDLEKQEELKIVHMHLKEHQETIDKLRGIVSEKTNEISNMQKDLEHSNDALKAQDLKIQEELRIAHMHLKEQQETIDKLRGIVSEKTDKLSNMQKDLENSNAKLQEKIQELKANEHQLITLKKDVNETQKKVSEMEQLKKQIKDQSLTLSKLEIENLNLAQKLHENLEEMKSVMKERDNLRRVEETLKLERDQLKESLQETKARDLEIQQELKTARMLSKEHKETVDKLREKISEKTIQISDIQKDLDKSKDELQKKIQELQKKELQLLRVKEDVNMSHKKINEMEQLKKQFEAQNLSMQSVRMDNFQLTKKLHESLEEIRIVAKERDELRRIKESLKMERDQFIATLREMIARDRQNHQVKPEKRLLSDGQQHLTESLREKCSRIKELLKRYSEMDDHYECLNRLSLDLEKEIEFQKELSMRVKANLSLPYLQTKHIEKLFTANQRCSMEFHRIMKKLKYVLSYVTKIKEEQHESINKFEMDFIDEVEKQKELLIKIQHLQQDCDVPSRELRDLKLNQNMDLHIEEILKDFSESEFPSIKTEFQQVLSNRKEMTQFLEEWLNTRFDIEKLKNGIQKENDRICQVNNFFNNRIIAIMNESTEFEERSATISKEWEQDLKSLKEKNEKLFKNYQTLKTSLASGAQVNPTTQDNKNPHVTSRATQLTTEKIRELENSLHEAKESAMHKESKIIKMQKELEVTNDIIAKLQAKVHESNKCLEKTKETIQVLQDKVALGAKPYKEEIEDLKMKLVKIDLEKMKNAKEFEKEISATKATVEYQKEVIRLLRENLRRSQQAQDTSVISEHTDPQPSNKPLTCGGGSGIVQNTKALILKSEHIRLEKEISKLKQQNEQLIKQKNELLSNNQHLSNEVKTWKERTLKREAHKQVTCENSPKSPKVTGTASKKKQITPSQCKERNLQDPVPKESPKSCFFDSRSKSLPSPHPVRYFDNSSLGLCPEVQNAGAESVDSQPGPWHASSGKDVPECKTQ

In the case of CCOC(=O)C1=C(C)NC(=S)NC1c1cccc(O)c1 (stereo not drawn), the inhibition [1] is reported as > 30%, the inhibition [2] is reported as < 20% and the inhibition [3] is reported as < 20%.
With COc1cccc2[nH]cc(/C(C#N)=C/c3cccnc3)c12 the inhibition [1] was < 20%, the inhibition [2] was < 20% and the inhibition [3] was < 20%.
N#C/C(=C\c1cccnc1)c1c[nH]c2ccc(OCc3ccccc3)cc12 was tested, and the inhibition [1] was < 20%, the inhibition [2] was < 20% and the inhibition [3] was < 20%.
In the case of COc1ccc2[nH]cc(/C(C#N)=C/c3cccnc3)c2c1, the inhibition [1] is reported as < 20%, the inhibition [2] is reported as < 20% and the inhibition [3] is reported as < 20%.
For COc1ccc2c(/C(C#N)=C/c3cccnc3)c[nH]c2c1, the inhibition [1] was < 20%, the inhibition [2] was < 20% and the inhibition [3] was < 20%.
In the case of N#C/C(=C\c1ccc2c(c1)OCO2)c1c[nH]c2ccccc12, the inhibition [1] is reported as < 20%, the inhibition [2] is reported as < 20% and the inhibition [3] is reported as < 20%.
